Test results taken from ChEMBL document CHEMBL2321684, “Novel hybrids of optically active ring-opened 3-n-butylphthalide derivative and isosorbide as potential anti-ischemic stroke agents” (J Med Chem, 2013).
Activity calls are given as the source filed them. The calls are words filed in the database; no cut-off is given here.

Assays:
[1] = test system: Rattus norvegicus; experiment: Antiischemic activity in Sprague-Dawley rat assessed as reduction in middle cerebral artery occlusion-induced abnormal changes in brain at 340 mg/kg administered via gavage for 7 days prior to middle cerebral artery occlusion-challenge measured after 24 hrs by microscopic analysis; assay type: functional, organism-based; parameters: dose 340 mg/kg
Summary of the method: (§1)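 Male SD rats (280−320 g), n = 12 per group, dosed by gavage daily for 7 days in 0.5% CMC-Na vehicle. Sham animals received vehicle only. Two hours after the last dose, rats were anesthetized with chloral hydrate (300 mg/kg ip) and given MCAO for 2 h, then reperfused. Body temperature was held at 37 °C. All endpoints were read at 24 h post reperfusion.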

[2] = test system: Rattus norvegicus; experiment: Antiischemic activity in Sprague-Dawley rat assessed as reduction in middle cerebral artery occlusion-induced inflammatory infiltrates in brain at 80 mg/kg administered via gavage for 7 days prior to middle cerebral artery occlusion-challenge measured after 24 hrs by microscopic analysis; assay type: functional, organism-based; parameters: dose 80 mg/kg; summary of the method: as §1
[3] = test system: Rattus norvegicus; experiment: Antiischemic activity in Sprague-Dawley rat assessed as reduction in middle cerebral artery occlusion-induced necrosis in neurons at 80 mg/kg administered via gavage for 7 days prior to middle cerebral artery occlusion-challenge measured after 24 hrs by microscopic analysis; assay type: functional, organism-based; parameters: dose 80 mg/kg; summary of the method: as §1
[4] = test system: Rattus norvegicus; experiment: Antiischemic activity in Sprague-Dawley rat assessed as reduction in middle cerebral artery occlusion-induced water content in brain at 340 mg/kg administered via gavage for 7 days prior to middle cerebral artery occlusion-challenge measured after 24 hrs relative to control; assay type: functional, organism-based; parameters: dose 340 mg/kg; summary of the method: as §1
[5] = test system: Rattus norvegicus; experiment: (§2) Antiischemic activity in Sprague-Dawley rat assessed as reduction in middle cerebral artery occlusion-induced water content in brain at 80 mg/kg administered via gavage for 7 days prior to middle cerebral artery occlusion-challenge measured after 24 hrs relative to control; assay type: functional, organism-based; parameters: dose 80 mg/kg; summary of the method: as §1
[6] = test system: Rattus norvegicus; experiment: as §2, with “infarct size” for “water content”, “hrs by triphenyltetrazolium chloride assay” for “hrs”; assay type: functional, organism-based; parameters: dose 80 mg/kg; summary of the method: as §1
[7] = Plasma concentration in ICR mouse at 680 mg/kg, po after 8 hrs by HPLC analysis; assay type: ADME, organism-based; parameters: dose 680 mg/kg, route oral
Summary of the method: (§3)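 Male ICR mice (30−35 g), n = 6 per time point, were given a single 680 mg/kg gavage dose and sacrificed at 0.5, 1, 2, 4 and 8 h. Brains were rinsed, weighed and homogenized in 3 volumes of saline. Plasma and homogenate were precipitated with 3 volumes of acetonitrile.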

[8] = Plasma concentration in ICR mouse at 680 mg/kg, po after 1 hrs by HPLC analysis; assay type: ADME, organism-based; parameters: dose 680 mg/kg, route oral; summary of the method: as §3
[9] = Biodistribution in ICR mouse brain at 680 mg/kg, po after 4 hrs by HPLC analysis; assay type: ADME, organism-based; parameters: dose 680 mg/kg, route oral; settings: read-out: Drug uptake; summary of the method: as §3
[10] = test system: Rattus norvegicus; experiment: Antithrombotic activity in Sprague-Dawley rat assessed as reduction in arteriovenous shunt-induced dry thrombus weight at 80 mg/kg, administered via gavage for 7 days prior to arteriovenous shunt-challenge measured up to 15 mins relative to control; assay type: functional, organism-based; parameters: dose 80 mg/kg
Summary of the method: (§4)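 Male SD rats (250−280 g), n = 12 per group, dosed by gavage daily for 7 days in 0.5% CMC-Na. Two hours after the last dose, rats were anesthetized with chloral hydrate (300 mg/kg ip). A saline-filled 14 cm polyethylene catheter holding a 6 cm silk thread linked the left jugular vein and right carotid artery for 15 min. The thrombus was then weighed wet and dry. Results are mean ± SD, analysed by ANOVA/Tukey.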

[11] = test system: Rattus norvegicus; experiment: Antithrombotic activity in Sprague-Dawley rat assessed as reduction in arteriovenous shunt-induced wet thrombus weight at 80 mg/kg, administered via gavage for 7 days prior to arteriovenous shunt-challenge measured up to 15 mins relative to control; assay type: functional, organism-based; parameters: dose 80 mg/kg; summary of the method: as §4
[12] = Stability in artificial intestinal juice assessed as compound remaining at pH 6.8 after 1 hr by HPLC analysis; assay type: physicochemical; settings: simulated gi fluid, pH 6.8, 1 h
[13] = Stability in artificial gastric juice assessed as compound remaining at pH 1.5 after 2 hr by HPLC analysis; assay type: physicochemical; settings: simulated gi fluid, pH 1.5, 2 h
[14] = Antiplatelet aggregation activity in rabbit platelets assessed as inhibition of arachidonic acid-induced platelet aggregation incubated for 5 mins prior to arachidonic acid-challenge measured within 5 mins by Born's turbidimetric analysis; assay type: functional, cell-based; settings: Oryctolagus cuniculus
Summary of the method: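 Rabbit citrated PRP was adjusted to 400−450 × 10⁹ platelets/L and preincubated for 5 min at 37 °C with vehicle DMSO or compound at 0.1−1.6 mM (at least five concentrations). Aggregation was induced with arachidonic acid (0.33 mM, per the methods text). Maximum aggregation rate was recorded over 5 min by Born's turbidimetry, and IC₅₀ was derived from inhibition versus vehicle (mean ± SD).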

concentration at 8 h [7]: 69.7 ng/mL | concentration at 1 h [8]: 241 ng/mL | concentration at 4 h [9]: 54.3 ng/mL | Stability [12]: 4.86 µM | Stability [13]: 5 µM | IC50 [14]: 50 µM
Compound: CCCC[C@H](OC(=O)CN1CCN(C)CC1)c1ccccc1C(=O)O[C@H]1CO[C@H]2[C@@H]1OC[C@H]2OC(=O)c1ccccc1[C@H](CCCC)OC(=O)CN1CCN(C)CC1
Activity [1]: Active | Activity [2]: Active | Activity [3]: Active | Activity [4]: Active | Activity [5]: Active | Activity [6]: Active | Activity [10]: Active | Activity [11]: Active
